The structures appear in SMILES notation. In brackets after ≈: the same amount, converted by molar mass. Activity calls are given as the source filed them. The calls are words filed in the database; no cut-off is given here.

In assay [1] the test system is Mycobacterium tuberculosis. Kind of assay: Antimycobacterial activity against replicating Mycobacterium tuberculosis H37Rv assessed as inhibition of bacterial growth incubated for 7 days by MABA assay. It counts as functional. The conditions noted are these: time 7 day. A general note: The colour change of resazurin is a common sign of viable cells or microbes.
Assay [2] deals with Mycobacterium tuberculosis. Kind of assay: Antimycobacterial activity against non-replicating Mycobacterium tuberculosis H37Rv expressing pFCA-LuxAB assessed as bacterial growth inhibition incubated for 10 days under anerobic condition by low oxygen recovery assay. The conditions noted are these: 240 h, time 10 day. Format: functional.
Assay [3] relates to Mycobacterium tuberculosis. Description: Antimycobacterial activity against replicating Mycobacterium tuberculosis H37Ra assessed as inhibition of bacterial growth incubated for 7 days by MABA assay. It counts as functional. The conditions noted are these: time 7 day.
Assay [4] concerns Mycolicibacterium smegmatis. Kind of assay: Antimycobacterial activity against Mycobacterium smegmatis mc2155 assessed as inhibition of bacterial growth incubated for 48 hrs by broth microdilution method. Conditions: MC2 155. It counts as functional. Background: In broth dilution the organism is exposed to a series of concentrations in liquid medium.
Assay [5] is described as follows: Cytotoxicity against human PBMC assessed as reduction in cell growth after 72 hrs by MTT assay. Format: tissue-based. (Tetrazolium assays rely on reduction of a dye to a coloured formazan, in cell work by metabolically active cells.)
Assay [6] deals with Mycobacterium tuberculosis. Description: Inhibition of mycolic acid biosynthesis in Mycobacterium tuberculosis H37Ra assessed as reduction in alfa-mycolate production at 5XMIC incubated for 7 days by TLC analysis. The conditions noted are these: time 7 day. It counts as functional.
Assay [7] in a line: Inhibition of Mycobacterium tuberculosis H37Ra menG assessed as inhibition of 2-methyl-3-(3,7,11-trimethyldodeca-2,6,10-trienyl)naphthalene-1,4-dione formation using 2-(3,7,11-trimethyldodeca-2,6,10-trienyl)naphthalene-1,4-dione as substrate incubated for 3 hrs in presence of SAM by HPLC analysis.
Assay [8] in a line: Inhibition of Mycobacterium smegmatis mc2155 menG assessed as inhibition of 2-methyl-3-(3,7,11-trimethyldodeca-2,6,10-trienyl)naphthalene-1,4-dione formation using 2-(3,7,11-trimethyldodeca-2,6,10-trienyl)naphthalene-1,4-dione as substrate incubated for 3 hrs in presence of SAM by HPLC analysis. The arrangement: species or system Mycolicibacterium smegmatis MC2 155.
The test system of assay [9] is Mycobacterium tuberculosis. Description: Antimycobacterial activity against Mycobacterium tuberculosis H37Rv ATCC 27294 assessed as inhibition of bacterial growth by agar plate dilution method. It counts as functional. In a few lines: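 MIC determined by agar plate dilution method; isoniazid and rifampin run as references.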
Assay [10] deals with Mycobacterium tuberculosis. Description: Inhibition of mycolic acid biosynthesis in Mycobacterium tuberculosis H37Ra assessed as reduction in methoxy-mycolate production at 5XMIC incubated for 7 days by TLC analysis. Format: functional. The conditions noted are these: time 7 day.
Assay [11] concerns Mycobacterium tuberculosis. Kind of assay: Inhibition of mycolic acid biosynthesis in Mycobacterium tuberculosis H37Ra assessed as reduction in keto-mycolate production at 5XMIC incubated for 7 days by TLC analysis. It counts as functional. The conditions noted are these: time 7 day.
Assay [12] has as its system Mycobacterium tuberculosis. Description: Antimycobacterial activity against dormant Mycobacterium tuberculosis H37Ra assessed as inhibition of bacterial growth at 30 ug/ml incubated for 10 days in presence of Vit-K2 measured following 27 days of culturing on agar plate […] relative to control. It counts as functional. Conditions: dose 30 µg/ml; time 37 day. The essentials: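 Dormant H37Ra: 2×10⁶ bacteria/ml in sealed vials, 37 °C, 25 rpm. Cultures with compound (3 or 30 µg/ml) plus 1 mM Vit-K2 grown 10 days, then CFU counted on 7H10 agar after 27 days; comparison with 1 mM Vit-K2 set.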

Assay [13] concerns Mycobacterium tuberculosis. Description: Inhibition of respiratory system in dormant Mycobacterium tuberculosis H37Ra assessed as reduction in ATP production at 20 to 80 ug/ml measured on day 3 to 9 following drug addition by microplate reader analysis. It counts as functional. The conditions noted are these: dose 20-80 µg/ml, time 3-9 day.

For `CC(C)=CCC/C(C)=C/CC/C(C)=C/COc1ccc(C(=O)OCCCOc2cccc(Nc3nc4ccccc4c(=O)o3)c2)cc1`, the MIC (usually the least concentration at which growth counts as inhibited) was determined as 2.97 mg/L (≈ 4.66 µM) in [1]; 2.15 mg/L (≈ 3.38 µM) in assay [2]; 2.71 mg/L (≈ 4.26 µM) in assay [3]; 3.2 mg/L (≈ 5.03 µM) in assay [4]; 2.9 mg/L (≈ 4.55 µM) in [9]. Further, the results for the IC50 in assay [5], in [7] and in assay [8] were 169 mg/L (≈ 266 µM), 6.25 mg/L and 10.88 mg/L, respectively. Moreover, the “inhibition (INH)” value in assay [6], in assay [10] and in assay [11] was 100% each time. The “fold change (FC)” value in assay [12] is 4.1. Further, the inhibition result in assay [13] is “Active”.

With `CC(C)=CCC/C(C)=C/COc1ccc(C(=O)OCCCOc2cccc(Nc3nc4ccccc4c(=O)o3)c2)cc1`, the MIC came to 3.48 mg/L (≈ 6.12 µM) in [1]; 2.94 mg/L (≈ 5.17 µM) in assay [2]; 3.93 mg/L (≈ 6.91 µM) in assay [3]; 6.3 mg/L (≈ 11.1 µM) in assay [4]; 3.5 mg/L (≈ 6.15 µM) in assay [9]. Further, the IC50 (in general, the point on the concentration scale where inhibition reaches its midpoint) in assay [5] was 134 mg/L (≈ 236 µM); in [7], 9.11 mg/L; in assay [8] it was 11.76 mg/L. For the same molecule, the “inhibition (INH)” value in assay [6], in assay [10] and in assay [11] was 100% each time. In [12], the “fold change (FC)” value was determined as 2.9.
